Bioassay records from PubChem BioAssay.
mIAP activ: activators of mouse IAP, primary screen, biochemical, luminescence, uHTS. intestinal alkaline phosphatase [Mus musculus]. muIAP, CDP-Star luminescence, 30 min; stronger effect = higher value; 1 = vehicle-only enzyme signal, 0 = enzyme-free wells. activation factor at 10 µM. 330,000 compounds, 0.24% hits;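 active = activation factor of at least 2 at 20 µM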
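Assay system: mouse IAP enzyme; reagent: chemiluminescent substrate CDP-Star; dosing: test compounds delivered from DMSO solution; schedule: 30 min at room temperature; measured by: luminescence from enzymatic CDP-Star hydrolysis; controls: DMSO-only wells and no-enzyme negative control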
bIAP activator: bovine intestinal alkaline phosphatase activators, primary screen, biochemical, bovine IAP, CDP-star luminescence | alkaline phosphatase, intestinal [Bos taurus] | purified bovine IAP, 30 min; stronger effect = higher value; fold of DMSO-control signal, blank-subtracted | activation factor at 20 µM | 200,000 compounds, 0.17% hits | AID 1016, 2008;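 active = activation factor of 2 or more at 20 µM, a signal rise over negative controls twice the positive control's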
hIAP activ: human IAP activators, primary screen, biochemical, luminescence, uHTS; purified human IAP, CDP-Star luminescence, 30 min; stronger effect = higher value; 1 = vehicle-only enzyme, 0 = enzyme-free background; activation factor at 10 µM; 330,000 compounds, 0.16% hits; AID 2524, 2010;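 active = activation factor of the enzyme at least 2-fold when tested at 20 µM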
Target sequence (P09923 whole entry, looked up): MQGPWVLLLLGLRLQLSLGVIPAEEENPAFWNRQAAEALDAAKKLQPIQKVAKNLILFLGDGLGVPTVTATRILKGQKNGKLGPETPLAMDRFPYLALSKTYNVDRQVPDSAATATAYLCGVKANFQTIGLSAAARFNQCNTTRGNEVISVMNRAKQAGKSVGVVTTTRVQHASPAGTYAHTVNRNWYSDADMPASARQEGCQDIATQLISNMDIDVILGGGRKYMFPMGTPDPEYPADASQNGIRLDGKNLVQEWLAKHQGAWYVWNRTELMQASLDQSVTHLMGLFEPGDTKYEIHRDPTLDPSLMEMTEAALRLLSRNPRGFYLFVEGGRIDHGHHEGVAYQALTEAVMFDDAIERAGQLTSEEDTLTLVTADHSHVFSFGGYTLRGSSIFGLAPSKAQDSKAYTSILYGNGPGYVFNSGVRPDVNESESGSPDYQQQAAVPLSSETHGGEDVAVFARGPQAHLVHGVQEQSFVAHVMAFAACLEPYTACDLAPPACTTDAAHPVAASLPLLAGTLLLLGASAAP
hIAP inh: human IAP inhibitors, primary screen, biochemical, luminescence, uHTS | Intestinal-type alkaline phosphatase (Homo sapiens), P09923 | purified IAP, CDP-Star luminescence, 30 min | inhibition, % at 10 µM | 330,000 compounds, 0.12% hits | AID 2544, 2010;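 active = inhibition reaching a set limit with compound at 10 µM in the primary screen, cut at about 35% in these data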
mIAP inh: inhibitors of mouse IAP, primary screen, biochemical, luminescence, uHTS; 330,000 compounds, 0.2% hits; inhibition, % at 10 µM; intestinal alkaline phosphatase [Mus musculus]; purified mouse IAP, CDP-Star luminescence, 30 min;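 active = inhibition of at least 40% at 10 µM in the primary screen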
bIAP inhibitor: bovine intestinal alkaline phosphatase inhibitors, primary screen, selectivity assay for TNAP inhibitor project, biochemical, bovine IAP, CDP-star luminescence; alkaline phosphatase, intestinal [Bos taurus]; purified bovine IAP, 30 min; inhibition, % at 20 µM; 190,000 tested, under 10 active; AID 1019, 2008;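 active = over 50% inhibition of intestinal alkaline phosphatase at 20 µM in the single-dose screen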
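Incubation: 30 min reaction at room temperature / Material: purified bovine intestinal alkaline phosphatase (IAP) enzyme / Input: enzyme at 1/65,000,000 dilution / Dosing: 20 µM single dose / Signal: CDP-star luminescence signal / Reagent: CDP-star chemiluminescent phosphatase substrate, 30 µM final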
hIAP act conf: human IAP activators, confirmation, biochemical, luminescence, single concentration, uHTS hits. purified IAP, CDP-Star luminescence, 30 min; stronger effect = lower value. activation (%Activity, negative = activation), % at 8.3 µM. AID 434926, 2010. shares compounds with hIAP activ. 880 compounds, 10% hits;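 active = at least twofold enzyme activation in any of six single-dose repeats, which the averaged readout prints as negative percent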
Hits are given with their value; . = inactive; / = not tested or not shown. Compounds with a hit are over-represented: about 0.72% of the library has one in this group of screens.

SMILES	mIAP activ	bIAP activator	hIAP activ	hIAP inh	mIAP inh	bIAP inhibitor	others
CNC(=O)N(O)C1N(/N=C/c2ccccc2O)C(=S)SC1(C)C (centres undefined)	.	/	.	.	.	/
Clc1ccc(N2N=C(c3cccs3)CC2c2ccco2)cc1 (centres undefined)	.	.	.	.	.	.
O=C(c1cccc(Cl)c1)N1CCN(S(=O)(=O)c2ccc(Cl)s2)CC1	.	/	.	.	.	/
CCOc1ccc(N2C(=O)CC(SC(=NC)Nc3cccc(OC)c3)C2=O)cc1 (centres undefined)	.	.	.	.	.	.
O=C(CCC1CCCCC1)Nc1ncn[nH]1	.	2.3	.	.	.	.
O=C1/C(=C\c2ccc(O)cc2)SC(=S)N1Cc1ccccc1	.	/	.	37	.	/	hIAP act conf=.
O=C(NNc1nc2c(F)cccc2s1)c1cc(=O)c2ccccc2o1	.	.	2.74	.	.	.	hIAP act conf=.
O=c1cc(Cl)[nH]c(=O)n1Cc1ccc(F)cc1	.	/	.	.	.	/
Cc1cc(C)c2c(n1)nn1c(NCCCn3ccnc3)cc(C)nc21	/	2.3	/	/	/	.
OC1CCC(NC(=S)Nc2ccc(SC(F)F)cc2)CC1 (centres undefined)	.	.	.	.	.	.
O=C(CSCc1cnn(-c2ccccc2)c1-n1cccc1)NCc1cccnc1	.	.	.	.	.	.
COc1cccc(NC(=O)Nc2ccc(CC(=O)O)cc2)c1	.	.	.	.	.	.
COc1ccc(NC(=O)CN(c2cc(C)cc(C)c2)S(=O)(=O)c2c(C)noc2C)cc1	.	.	.	.	.	.
Cc1nn(C)c(C(=O)NNC(=S)NCc2ccccc2)c1Cl	.	/	2	.	.	/	hIAP act conf=-141
CCCCn1c(O)c(N=Nc2ccccc2O)c2ccccc21	.	/	2.7	.	.	/	hIAP act conf=.
COc1ccc(/C=C/c2nc(-c3ccccc3O)n[nH]2)cc1OC	.	.	.	.	.	.
Nc1ccc(-c2c3ccc(=O)cc-3oc3cc(O)ccc23)cc1C(=O)O	.	/	.	35.7	.	/	hIAP act conf=.
Cc1ccc(C(C(=O)NC2CCCCC2)N(Cc2ccco2)C(=O)Cn2cnc3ccccc32)cc1 (centres undefined)	.	.	.	.	.	.
CC(c1ccccc1)N1CCn2c(nc3cc(NC(=O)c4cccs4)ccc32)C1 (centres undefined)	.	.	.	.	.	.
CC(=O)Nc1ccc(C(=O)COC(=O)CCN2C(=O)C3CC=CCC3C2=O)cc1 (centres undefined)	.	/	.	.	.	/
CCOC(=O)N1N=C(c2ccc(OC)cc2)CC1(O)C(F)(F)F (centres undefined)	.	.	.	.	.	.
COC(=O)N=Nc1c(O)[nH]c2ccc(Br)cc12	.	/	.	43.7	.	/	hIAP act conf=.
CN1CCN(c2cc(N3CCN(C(=O)c4ccco4)CC3)c3c4c(onc24)-c2ccccc2C3=O)CC1	.	/	.	42	.	/	hIAP act conf=.
Cc1ccc(NC(=O)CC(C)S(=O)(=O)c2ccc3c(c2)NC(=O)CO3)c(Cl)c1 (centres undefined)	.	/	.	.	.	/
Cc1ccc(N(CC(O)CN2C(=O)NC(C)(C)C2=O)S(=O)(=O)c2ccc([N+](=O)[O-])cc2)cc1 (centres undefined)	.	/	.	39	.	/	hIAP act conf=.
SMILES	mIAP activ	bIAP activator	hIAP activ	hIAP inh	mIAP inh	bIAP inhibitor	others
COc1ccc(-n2nc3c(N4CCC(C(=O)NCc5cccc(C)c5)CC4)nnc(C)c3c2C)cc1	.	/	2.21	.	.	/	hIAP act conf=.
CCOCCCNC(=O)CCC(=O)NNc1nc2ccccc2c2nc(-c3ccccc3)nn12	.	.	2.1	.	.	.	hIAP act conf=.
Cc1cccc(CS(=O)(=O)Cc2ccc(C(=O)NC3CCCC3)o2)c1	.	/	.	.	.	/
COC(=O)c1sccc1-c1ccc(C(=O)Nc2cccnc2)o1	.	.	.	.	.	.
CCOc1ccc(CC(=O)NNC(=S)NCCc2ccccc2)cc1	.	.	2	.	.	.	hIAP act conf=.
N=c1nc(-c2ccccc2)ccn1O	.	.	.	.	.	.
CCn1c(SCC(=O)NC2CC2)nnc1-c1cccc(OC)c1	.	/	.	.	.	/
Cc1ccc(N(C(=O)c2ccn[nH]2)C(C(=O)NC2CCCC2)c2cccs2)cc1 (centres undefined)	.	.	3.03	.	.	.	hIAP act conf=.
S=C(Nc1ccc(Cl)cc1)NC1CCCCC1	.	/	.	.	.	/
Cn1c(SCC(=O)NC(C)(C)C)nc(O)cc1=O	.	.	.	.	.	.
CCC1CCCCN1C1Sc2ccc(C(=O)OC)cc2NC1=O (centres undefined)	.	.	2	.	.	.	hIAP act conf=-69
CCCOc1ccc(C(=O)NNC(=S)NC(=O)c2ccccc2)cc1	.	/	.	.	.	/
CCCOc1cc(N(CC)CC)ccc1/C=C(/C#N)c1nc2ccc(C)cc2[nH]1	.	.	.	37	.	.	hIAP act conf=.
COc1ccc(N=C2NC(=O)/C(=C\C=C\c3ccco3)S2)cc1	.	.	.	.	.	.
COc1cc(OC)c(OC)cc1/C=N/NC(=O)c1cc(-c2cccn2C)n[nH]1	.	.	.	.	.	.
CC(OC(=O)Cc1ccc(Br)cc1)C(=O)NC1CCCCC1C (centres undefined)	.	/	.	.	.	/
CCCOc1ccc(CNC(=S)NCc2ccc(OC(C)C)cc2)cc1	4.15	.	.	.	.	.
NC1=NN=C(N2N=C(c3ccco3)CC2(O)C(F)(F)F)n2ncnc2C1 (centres undefined)	.	.	2.5	.	.	.	hIAP act conf=.
CCOC(=O)c1c(C)n(-c2ccccc2)c2ccc(O)c(CN(C)C)c12	.	.	.	.	.	.
Cn1cccc1-c1cc(C(=O)N/N=C/c2cc(Br)ccc2O)[nH]n1	.	/	2.54	.	.	/	hIAP act conf=.
COc1cc(CN2CCc3c([nH]c4ccccc34)C2)cc(OC)c1	.	/	.	.	.	/
COc1ccc(C(=O)Nc2cccc3c2C(=O)NC3=O)cc1S(=O)(=O)N1CCOCC1	.	.	.	35.9	.	.	hIAP act conf=-85.1
COc1cccc(NC(=O)Nc2cc(C(=O)O)ccc2C)c1	.	.	.	.	.	.
O=C(CSc1ccc(Cl)cc1)NNC(=O)c1cccnc1	.	.	.	.	.	.
